# Experimental data as given in paper PMC10356740 (Journal of sleep research, 2023).
# Like-named read-outs stand apart in the source and are kept apart here.
# Key:
# [1] = assay type: in vivo; conditions: mouse, 10 mg/kg
# Summary of the method: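 Dosing was 10 mg/kg, s.c. or i.p. by compound, with sparse sampling of plasma and brain. Total drug measured by LC-MS/MS was multiplied by fraction unbound to give free concentrations. Fraction unbound came from 5 μM compound incubated in mouse plasma or brain homogenate by rapid equilibrium dialysis. Parameters were derived by noncompartmental analysis, with terminal half-life by best fit.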
# [2] = system: narcoleptic male orexin/tTA; TetO-DTA mice; assay: EEG spectral power analysis; assay type: in vivo, mouse
# Summary of the method: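 Male orexin/tTA;TetO-DTA mice (n = 7) with subcutaneous EEG/EMG telemeters received vehicle or 1, 3 or 10 mg/kg (s.c. or i.p. by compound, 10 mL/kg) 15 min before light offset at ZT12. Design was repeated measures in balanced order, ≥3 d apart. Normalized EEG spectra were taken in 0.122 Hz bins and bands: delta 0.5–4, theta 4–9, alpha 9–12, beta 12–30, low gamma 30–60, high gamma 60–100 Hz. Each state needed ≥3 animals. Analysis was 2-way RM ANOVA with Holm-Sidak.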
# [3] = system: narcoleptic male orexin/tTA; TetO-DTA mice; assay: Gross motor activity, running wheel activity and subcutaneous temperature; assay type: in vivo, mouse; conditions: for Number of running bouts: ZT13
# Summary of the method: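 Gross motor activity came from the implanted subcutaneous telemeter, alongside home-cage running-wheel activity and bouts and subcutaneous temperature, analysed per ZT hour after dosing. Male DTA mice (n = 7), adapted ≥2 weeks to wheels, handling and dosing, received vehicle or 1, 3 or 10 mg/kg s.c. or i.p. 15 min before ZT12 in repeated-measures order. Analysis was 2-way RM ANOVA (treatment × time) with Holm-Sidak.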
# [4] = system: narcoleptic male orexin/tTA; TetO-DTA mice; assay: EEG/EMG sleep/wake and cataplexy scoring after dosing before dark onset; assay type: in vivo, mouse; conditions: for Latency to REM sleep / Latency to NREM sleep: vs vehicle; for Wake bout duration, treatment effect: 6-h recording; for REM/NREM ratio: entire 6-h recording; for Wake bout duration: first post-dosing hour (ZT13); for Compensatory NREM sleep after increased wakefulness: hours after the first post-dosing hour
# Summary of the method: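 Crossover in telemetered male DTA mice (n = 7) given 1, 3 or 10 mg/kg s.c. or i.p., or the matching vehicle, 15 min before ZT12, ≥3 d between doses. EEG/EMG were scored for 6 h as hourly and cumulative time per state and as bouts. NREM latency ran from dosing to the first 6 consecutive NREM epochs; REM latency to the first 3 REM epochs. Analysis used 1-way ANOVA or 2-way RM ANOVA (treatment × time), with Holm-Sidak vs vehicle.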
# [5] = Fraction unbound by rapid equilibrium dialysis; assay type: in vitro ADME; conditions: mouse
# [6] = system: healthy sleep-deprived adults; conditions: Phase 1; ref Evans et al., 2019; cited from earlier work
# [7] = system: narcoleptic OX2R knockout (KO) mice; conditions: subcutaneous; ref Yukitake et al., 2019; cited from earlier work
# wild-type mice = conditions: subcutaneous; ref Yukitake et al., 2019; cited from earlier work
# [8] = system: Hcrt-deficient, Hcrt neuron-ablated and wild-type mice; conditions: peripheral administration; ref Irukayama-Tomobe et al., 2017; cited from earlier work
# [9] = system: Hcrt peptide-deficient and Hcrt neuron-ablated mice; conditions: ref Irukayama-Tomobe et al., 2017; cited from earlier work
# [10] = system: Hcrt receptor-deficient mice; conditions: ref Irukayama-Tomobe et al., 2017; cited from earlier work
# [11] = first post-dosing hour (ZT13), 3 and 10 mg/kg i.p.
# [12] = second post-dosing hour, 10 mg/kg s.c.
# [13] = first post-dosing hour (ZT13), all doses s.c.
# [14] = first hour, all doses 1–10 mg/kg s.c.
# [15] = first post-dosing hour, all doses s.c.
compound,measurement,setting,value
"CCNC(=O)N1CCC[C@H](NS(C)(=O)=O)[C@@H]1CO[C@H]1CC[C@@H](C(C)C)CC1 [ARN-776, (2R,3S)-N-ethyl-2-{[(cis-4-isopropylcyclohexyl)oxy]methyl}−3-[(methylsulfonyl)amino]piperidine-1-carboxamide]",Cmax,"[1]; brain, ip",13 ng/g
same,Tmax,"[1]; brain, ip",10 min
same,half-life,"[1]; brain, ip",38 min
same,AUC(0-t),"[1]; plasma, ip",191 ng·h/mL
same,Cmax,"[1]; plasma, ip",326 ng/mL
same,Tmax,"[1]; plasma, ip",10 min
same,half-life,"[1]; plasma, ip",125 min
same,High gamma EEG power during Wake across the entire recording period,"[2]; 10 mg/kg i.p., p = 0.04",significantly increased high gamma
same,Waking EEG low and high gamma power,"[2]; ZT13, 3 mg/kg i.p.",significantly increased
same,NREM EEG alpha and high gamma power,"[2]; ZT14, 10 mg/kg i.p.",significant reductions
same,NREM EEG high gamma power,"[2]; ZT15, 10 mg/kg i.p.",reduction of high gamma continued into ZT15
same,"Waking EEG power in alpha, low gamma and high gamma","[2]; first post-dosing hour, 10 mg/kg i.p.",significantly increased power in all three of these bands
same,Number of running bouts,[3]; 3 and 10 mg/kg i.p.,more running bouts
same,Gross motor activity,"[3]; ZT15, highest dose i.p.",reduced gross motor activity
same,Gross motor activity,[3]; [11],significantly increased motor activity
same,Running wheel activity,[3]; [11],significantly increased running wheel activity
same,Subcutaneous temperature (Tsc),[3]; [11],significantly increased Tsc
same,Number of Wake bouts across the entire 6-h recording,[4]; 3 mg/kg (p = 0.03) and 10 mg/kg (p = 0.002) i.p.,significantly reduced the number of Wake bouts
same,Cataplexy bout duration,"[4]; 3 mg/kg i.p., p = 0.046",modest effect
same,Cumulative time in Wake,"[4]; 10 mg/kg i.p., post hoc p = 0.005",significant effects
same,Cumulative time in NREM sleep,"[4]; 10 mg/kg i.p., post hoc p = 0.028",significant effects
same,Latency to REM sleep,[4]; 10 mg/kg i.p.,delayed REM sleep
same,"NREM bout duration, post hoc test per dose",[4]; 1–10 mg/kg i.p.,did not identify any specific dose
same,"REM bout duration, post hoc test per dose",[4]; 1–10 mg/kg i.p.,did not identify any specific dose
same,REM sleep rebound after early suppression,[4]; 1–10 mg/kg i.p.,rebound did not reach statistical significance
same,Percent time in Cataplexy across the 6-h recording,"[4]; all 3 doses (1, 3, 10 mg/kg i.p.)",reduced Cataplexy across the 6-h period
same,Cumulative time in Cataplexy,[4]; all 3 doses i.p.,cumulative suppression of Cataplexy
same,"Wake bout duration, treatment effect",[4]; all doses i.p.,significant treatment effects
same,REM/NREM ratio,[4]; i.p.,unchanged
same,Number of NREM bouts,"[4]; first hour post-dosing, only middle and high doses i.p.",reduced the number of NREM bouts
same,Hourly amount of NREM sleep,"[4]; first hour, 1–10 mg/kg i.p.",dose-related changes
same,Hourly amount of REM sleep,"[4]; first hour, 1–10 mg/kg i.p.",dose-related changes
same,Hourly amount of Wake,"[4]; first hour, 1–10 mg/kg i.p.",dose-related changes
same,Number of Wake bouts,"[4]; first hour, 1–10 mg/kg i.p.",dose-related effect
same,Reduction in hourly Cataplexy levels,"[4]; first hour, 1–10 mg/kg i.p.",did not reach statistical significance
same,Wake bout duration,[4]; all doses i.p.,increased Wake bout duration
same,Compensatory NREM sleep after increased wakefulness,[4]; i.p.,no compensatory increase in NREM sleep
same,Suppression of cumulative REM sleep,[4]; lower doses i.p.,limited to the first post-dosing hour
same,Number of REM bouts,[4]; only 10 mg/kg i.p.,reduced the number of REM bouts
same,Latency to NREM sleep,[4]; only 3 and 10 mg/kg i.p. (not 1 mg/kg),delayed NREM
same,Number of Cataplexy bouts,[4]; only the two highest concentrations i.p.,effective during the first and later hours
same,Number of Wake bouts,"[4]; second hour, only 10 mg/kg i.p.",reduced the number of Wake bouts
same,fraction unbound at 5 μM,[5]; mouse brain homogenate,0.121
same,fraction unbound at 5 μM,[5]; mouse plasma,0.176
"COC(=O)N1CCC[C@H](NS(C)(=O)=O)[C@@H]1CO[C@H]1CC[C@@H](c2ccccc2)CC1 [TAK-925, Methyl (2R,3S)-3-[(methylsulfonyl)amino]-2-{[(cis-4-phenylcyclohexyl)oxy]methyl}piperidine-1-carboxylate]",Ability to maintain wakefulness,[6],improved individuals’ ability to maintain wakefulness
same,Tolerability,[6],well-tolerated
same,Wakefulness,[7],but not in narcoleptic OX2R knockout (KO) mice
same,Cmax,"[1]; brain, sc",20 ng/g
same,Tmax,"[1]; brain, sc",10 min
same,half-life,"[1]; brain, sc",53 min
same,AUC(0-t),"[1]; plasma, sc",335 ng·h/mL
same,Cmax,"[1]; plasma, sc",160 ng/mL
same,Tmax,"[1]; plasma, sc",10 min
same,half-life,"[1]; plasma, sc",36 min
same,High gamma EEG power during Wake across the entire recording period,"[2]; 10 mg/kg s.c., p = 0.02",significantly increased high gamma
same,Waking EEG high gamma power,"[2]; ZT13, 1 mg/kg s.c.",significantly increased high gamma power
same,"Waking EEG spectral power in alpha, low gamma and high gamma","[2]; ZT13, 3 and 10 mg/kg s.c.",significantly increased spectral power in all three bandwidths
same,NREM EEG delta power,"[2]; ZT14, 1 mg/kg s.c.",increased NREM delta
same,NREM EEG spectral power,"[2]; ZT14, 10 mg/kg s.c.",increased spectral power during ZT14 for all EEG bands except for low gamma
same,"Waking EEG high gamma power, persistence of effect",[2]; [12],continued into the second post-dosing hour
same,Number of running bouts,[3]; all doses s.c.,more running bouts
same,Running wheel activity,"[3]; ZT17, 10 mg/kg s.c.",Reduced running wheel activity
same,Gross motor activity,"[3]; ZT17, highest dose s.c.",reduced gross motor activity
same,Running wheel activity,"[3]; ZT18, 10 mg/kg s.c.",increase at ZT18
same,Running wheel activity,"[3]; first post-dosing hour (ZT13), 1 mg/kg s.c.",significantly increased running wheel activity
same,Gross motor activity,[3]; [13],significantly increased motor activity
same,Subcutaneous temperature (Tsc),[3]; [13],significantly increased Tsc
same,Duration of the reduction of Wake bouts,[4]; 10 mg/kg s.c.,up to 3 h
same,Cumulative time in Cataplexy,"[4]; 10 mg/kg s.c., p = 1.74 × 10^−4",suppression of Cataplexy
same,Latency to NREM sleep,"[4]; 1, 3 and 10 mg/kg s.c.",delayed NREM sleep onset
same,"Effects on arousal states (Wake, NREM, REM) across the 6-h recording",[4]; 1–10 mg/kg s.c.,transitory
same,"NREM bout duration, post hoc test per dose",[4]; 1–10 mg/kg s.c.,did not identify any specific dose
same,"REM bout duration, post hoc test per dose",[4]; 1–10 mg/kg s.c.,did not identify any specific dose
same,Latency to REM sleep,"[4]; all doses (1, 3, 10 mg/kg s.c.)",delayed REM sleep
same,"Wake bout duration, treatment effect",[4]; all doses s.c.,significant treatment effects
same,REM/NREM ratio,[4]; s.c.,unchanged
same,Hourly amount of Cataplexy,[4]; [14],eliminated
same,Hourly amount of NREM sleep,[4]; [14],eliminated
same,Hourly amount of REM sleep,[4]; [14],eliminated
same,Hourly amount of Wake,[4]; [14],caused continuous wakefulness
same,Wake bout duration,[4]; all doses s.c.,increased Wake bout duration
same,Number of bouts of Cataplexy,[4]; [15],reduced the number of bouts
same,Number of bouts of NREM,[4]; [15],reduced the number of bouts
same,Number of bouts of REM,[4]; [15],reduced the number of bouts
same,Number of bouts of Wake,[4]; [15],reduced the number of bouts
same,Number of Cataplexy bouts,"[4]; first two hours, all doses s.c.",reduced the number of Cataplexy bouts
same,Compensatory NREM sleep after increased wakefulness,[4]; s.c.,no compensatory increase in NREM sleep
same,Number of Wake bouts across the entire 6-h recording,"[4]; only 10 mg/kg s.c., p = 0.013",reduced the number of Wake bouts
same,Percent time in Cataplexy across the 6-h recording,[4]; only the highest dose (10 mg/kg s.c.),reduced Cataplexy across the entire 6-h recording period
same,REM sleep rebound after early suppression,"[4]; s.c., ZT16, 4 hours post-treatment",rebound that reached significance at ZT16
same,Cumulative time in REM sleep,"[4]; s.c., first two hours after dosing, followed by a later rebound",significant suppression of REM sleep
same,Increase of Wake bout duration,"[4]; second post-dosing hour (ZT14), highest dose s.c.",continued into the second post-dosing hour
same,Hourly amount of Cataplexy,[4]; [12],reduction of Cataplexy continued into the second post-dosing hour
same,Wakefulness,wild-type mice,wake-promoting
same,fraction unbound at 5 μM,[5]; mouse brain homogenate,0.077
same,fraction unbound at 5 μM,[5]; mouse plasma,0.107
COc1ccc(-c2cccc(C(=O)N(C)C)c2)cc1S(=O)(=O)Nc1cccc(NCCNC(=O)c2ccccc2N(C)C)c1 [YNT-185],Wakefulness,[8],promoted wakefulness
same,Sleep onset REM periods (SOREMs),[9],reduced sleep onset REM periods (SOREMs)
same,Sleep onset REM periods (SOREMs),[10],but not in Hcrt receptor-deficient mice
